ChEMBL document CHEMBL5724801, “EUbOPEN Chemogenomics Library - Multiplex” (2024)
Values joined by “and” are separate entries in the source; they are usually repeats but may differ in a detail not shown here. Equal entries are not always repeated.

Test system: HEK-293T
Test: Multiplex assay against HEK293T
Format: toxicity, cell-based
Conditions: human
Summary of the method: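 Four dyes were applied at seeding to live cells: Hoechst33342, BioTracker Green Microtubule Cytoskeleton Dye, MitoTracker Red and Annexin V Alexa Fluor 680. Imaging after compound addition used a CQ1 microscope at 37°C and 5% CO2. CellPathfinder machine-learning gating then sorted cells into Hoechst high-intensity objects or normal cells, normal cells into healthy, pyknosed or fragmented nuclei, and pyknosed cells into mitotic or apoptotic, with tubulin, mitochondrial-mass and membrane-permeability phenotypes given as per cents of healthy-nucleus cells.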

[1] = 12 h, 1 µM, compound concentration 1 uM
[2] = 12 h, 10 µM, compound concentration 10 uM
[3] = 24 h, 1 µM, compound concentration 1 uM
[4] = 24 h, 10 µM, compound concentration 10 uM
[5] = 48 h, 1 µM, compound concentration 1 uM
[6] = 48 h, 10 µM, compound concentration 10 uM

For N[C@@]1(C(=O)O)CO[C@H]2[C@H](C(=O)O)[C@H]21 [LY-379268], the “Population Apoptotic (%)” value [1] was 40% and 42%, the “Population Fragmented Nuclei (%)” value [1] was 6% and the “Population Healthy Nuclei (%)” value [1] was 81% and 80%. For the same compound, the “Population Hoechst High Intensity Objects (%)” value [1] was 5% and 10%, the “Population Membrane Permeable-Phenotype (%)” value [1] was 0% and 1% and the “Population Mitochondria Different-Phenotype (%)” value [1] was 38% and 57%. For the same compound, the “Population Mitotic Cells (%)” value [1] was 60% and 57%, the “Population Normal (%)” value [1] was 94% and 89% and the “Population Pyknosed Nuclei (%)” value [1] was 12%. For the same compound, the “Population Tubulin-Different-Phenotype (%)” value [1] was 26% and 18%, the “Total Cell Count” value [1] was 396 and 411 and the “Population Apoptotic (%)” value [2] was 27% and 52%. For the same compound, the “Population Fragmented Nuclei (%)” value [2] was 10% and 8%, the “Population Healthy Nuclei (%)” value [2] was 78% and 79% and the “Population Hoechst High Intensity Objects (%)” value [2] was 8% and 7%. The “Population Membrane Permeable-Phenotype (%)” value [2] was 0%, the “Population Mitochondria Different-Phenotype (%)” value [2] was 33% and 51% and the “Population Mitotic Cells (%)” value [2] was 72% and 47%. The “Population Normal (%)” value [2] was 91% and 92%, the “Population Pyknosed Nuclei (%)” value [2] was 10% and 12% and the “Population Tubulin-Different-Phenotype (%)” value [2] was 31% and 18%. For the same compound, the “Total Cell Count” value [2] was 437 and 380, the “Population Apoptotic (%)” value [3] was 30% and 29% and the “Population Fragmented Nuclei (%)” value [3] was 8% and 7%. The “Population Healthy Nuclei (%)” value [3] was 79% and 83%, the “Population Hoechst High Intensity Objects (%)” value [3] was 2% and 7% and the “Population Membrane Permeable-Phenotype (%)” value [3] was 0%. For the same compound, the “Population Mitochondria Different-Phenotype (%)” value [3] was 21% and 31%, the “Population Mitotic Cells (%)” value [3] was 70% and the “Population Normal (%)” value [3] was 97% and 92%. The “Population Pyknosed Nuclei (%)” value [3] was 11% and 9%, the “Population Tubulin-Different-Phenotype (%)” value [3] was 20% and 13% and the “Total Cell Count” value [3] was 517 and 481. For the same compound, the “Population Apoptotic (%)” value [4] was 36% and 43%, the “Population Fragmented Nuclei (%)” value [4] was 10% and 8% and the “Population Healthy Nuclei (%)” value [4] was 79% and 82%. The “Population Hoechst High Intensity Objects (%)” value [4] was 6% and 8%, the “Population Membrane Permeable-Phenotype (%)” value [4] was 0% and the “Population Mitochondria Different-Phenotype (%)” value [4] was 24% and 39%. For the same compound, the “Population Mitotic Cells (%)” value [4] was 63% and 56%, the “Population Normal (%)” value [4] was 93% and 91% and the “Population Pyknosed Nuclei (%)” value [4] was 9%. For the same compound, the “Population Tubulin-Different-Phenotype (%)” value [4] was 15%, the “Total Cell Count” value [4] was 551 and 470 and the “Population Apoptotic (%)” value [5] was 26% and 33%. For the same compound, the “Population Fragmented Nuclei (%)” value [5] was 13% and 10%, the “Population Healthy Nuclei (%)” value [5] was 79% and 81% and the “Population Hoechst High Intensity Objects (%)” value [5] was 3% and 7%. For the same compound, the “Population Membrane Permeable-Phenotype (%)” value [5] was 1% and 0%, the “Population Mitochondria Different-Phenotype (%)” value [5] was 15% and 22% and the “Population Mitotic Cells (%)” value [5] was 73% and 66%. For the same compound, the “Population Normal (%)” value [5] was 97% and 92%, the “Population Pyknosed Nuclei (%)” value [5] was 6% and 7% and the “Population Tubulin-Different-Phenotype (%)” value [5] was 9% and 14%. For the same compound, the “Total Cell Count” value [5] was 866 and 611, the “Population Apoptotic (%)” value [6] was 24% and 25% and the “Population Fragmented Nuclei (%)” value [6] was 16% and 11%. The “Population Healthy Nuclei (%)” value [6] was 75% and 80%, the “Population Hoechst High Intensity Objects (%)” value [6] was 4% and the “Population Membrane Permeable-Phenotype (%)” value [6] was 1% and 0%. The “Population Mitochondria Different-Phenotype (%)” value [6] was 18% and 19%, the “Population Mitotic Cells (%)” value [6] was 75% and the “Population Normal (%)” value [6] was 95%. For the same compound, the “Population Pyknosed Nuclei (%)” value [6] was 7%, the “Population Tubulin-Different-Phenotype (%)” value [6] was 10% and 9% and the “Total Cell Count” value [6] was 781 and 689.
